# Measurements from different studies.
# Lines come from different studies, so protocols differ.
# GHSR: Growth hormone secretagogue receptor type 1 (GHSR, Homo sapiens, UniProt Q92847)
# CA12: Carbonic anhydrase 12 (CA12, Homo sapiens, UniProt O43570)
# GLP1R: Glucagon-like peptide 1 receptor (GLP1R, Homo sapiens, UniProt P43220)
# ACE: Angiotensin-converting enzyme (ACE, Homo sapiens, UniProt P12821)
# DRD3: D(3) dopamine receptor (DRD3, Homo sapiens, UniProt P35462)
# SLC6A3: Sodium-dependent dopamine transporter (SLC6A3, Homo sapiens, UniProt Q01959)
Compound,target,test,setting,measurement,result
CC[C@H](C)[C@H](NC(=O)[C@H](C)NC(=O)[C@H](C)NC(=O)[C@H](CCC(=O)O)NC(=O)[C@H](CCCNC(=N)N)NC(=O)[C@H](CCC(=O)O)NC(=O)[C@H](CC(C)C)NC(=O)[C@H](CCSC)NC(=O)[C@H](CCCNC(=N)N)NC(=O)[C@H](CCCNC(=N)N)NC(=O)[C@H](CC(C)C)NC(=O)[C@H](Cc1c[nH]cn1)NC(=O)[C@H](CCC(=O)O)NC(=O)[C@@H]1CCCN1C(=O)[C@H](CO)NC(=O)[C@H](CC(C)C)NC(=O)[C@H](Cc1ccccc1)NC(=O)[C@H](Cc1ccc(O)cc1)NC(=O)[C@H](CO)NC(=O)CN)C(=O)N1CCC[C@H]1C(=O)N1CCC[C@H]1C(=O)N1CCC[C@H]1C(=O)N1CCC[C@H]1C(=O)N[C@H](C(=O)N1CCC[C@H]1C(=O)N1CCC[C@H]1C(=O)N[C@@H](CC(C)C)C(=O)O)C(C)C,GHSR,"calcium signal, antagonist, fluorescence",,IC50,1.37 µM
O=C(Nc1ccc2c(c1)C=CCP(=O)(O)O2)c1ccccc1I,CA12,"enzyme activity, inhibitor, stopped-flow",,Ki,6.9 nM
CC(C)C[C@H](NC(=O)CNC(=O)[C@H](CCCNC(=N)N)NC(=O)[C@H](Cc1c[nH]c2ccccc12)NC(=O)[C@H](Cc1ccccc1)NC(=O)[C@@H]1CCCN1C(=O)CN)C(=O)N[C@@H](CO)C(=O)N[C@@H](CCCNC(=N)N)C(=O)N[C@@H](CCCNC(=N)N)C(=O)N1CCC[C@H]1C(=O)N[C@@H](CC(C)C)C(=O)N[C@@H](CCCNC(=N)N)C(=O)O,GHSR,"calcium signal, antagonist, fluorescence",,IC50,3.37 µM
N#C[Se]Cc1cc(=O)oc2cc(O)ccc12,CA12,"enzyme activity, inhibitor, stopped-flow",,Ki,93.3 nM
O=C(Nc1ccc2c(c1)C=CCP(=O)(O)O2)c1ccc(Br)cc1,CA12,"enzyme activity, inhibitor, stopped-flow",,Ki,84.4 nM
CC(C)C[C@H](NC(=O)[C@H](CCC(=O)O)NC(=O)[C@H](C)NC(=O)[C@@H](NC(=O)[C@H](Cc1ccccc1)NC(=O)[C@H](CC(C)C)NC(=O)[C@H](CCCNC(=N)N)NC(=O)[C@H](C)NC(=O)[C@H](C)NC(=O)[C@H](CCCCN)NC(=O)[C@H](CCC(=O)O)NC(=O)[C@H](CO)NC(=O)[C@H](CC(C)C)NC(=O)[C@H](Cc1ccc(O)cc1)NC(=O)[C@H](CCC(=O)O)NC(=O)[C@H](CC(=O)O)NC(=O)[C@H](CC(C)C)NC(=O)[C@H](CC(C)C)NC(=O)[C@H](CCC(=O)O)NC(=O)[C@@H](NC(=O)[C@H](Cc1ccccc1)NC(=O)[C@H](CCC(=O)O)NC(=O)[C@H](CCC(=O)O)NC(=O)[C@H](CCC(=O)O)NC(=O)[C@H](C)NC(=O)[C@@H](N)CO)[C@@H](C)O)C(C)C)C(=O)N[C@@H](CCCCN)C(=O)N[C@@H](CCCCN)C(=O)O,GLP1R,"calcium signal, antagonist, fluorescence",,IC50,15.7 µM
CC(C)C[C@H](NC(=O)[C@@H](NC(=O)[C@@H](NC(=O)[C@@H]1CCCN1C(=O)[C@@H](N)CCC(=O)O)C(C)C)[C@@H](C)O)C(=O)N[C@H](C(=O)O)[C@@H](C)O,ACE,"enzyme activity, inhibitor",,IC50,~872 µM
Cc1[nH]c(C)c(S(=O)(=O)Nc2ccc(S(F)(F)(F)(F)F)c(Cl)c2)c1C(=O)N1CCC(F)(F)C1,DRD3,"β-arrestin recruitment, antagonist",,IC50,1.1 µM
CCCCC1CNC2CCc3ccc(OC)cc3C12 (racemic),DRD3,"ligand displacement, radioligand",,Ki,5030 nM
CC[C@H](C)[C@H](NC(=O)[C@H](C)NC(=O)[C@H](C)NC(=O)[C@H](CCC(=O)O)NC(=O)[C@H](CCCNC(=N)N)NC(=O)[C@H](C)NC(=O)[C@H](CC(C)C)NC(=O)[C@H](CC(C)C)NC(=O)[C@H](CCCNC(=N)N)NC(=O)[C@H](CCCNC(=N)N)NC(=O)[C@H](CCC(=O)O)NC(=O)[C@H](Cc1c[nH]cn1)NC(=O)[C@H](CCC(=O)O)NC(=O)[C@@H]1CCCN1C(=O)[C@H](CO)NC(=O)[C@H](CC(C)C)NC(=O)[C@H](Cc1ccccc1)NC(=O)[C@H](Cc1c[nH]c2ccccc12)NC(=O)[C@H](CO)NC(=O)CN)C(=O)N1CCC[C@H]1C(=O)N1CCC[C@H]1C(=O)N1CCC[C@H]1C(=O)N1CCC[C@H]1C(=O)N[C@H](C(=O)N1CCC[C@H]1C(=O)N1CCC[C@H]1C(=O)N[C@@H](CC(C)C)C(=O)O)C(C)C,GHSR,"calcium signal, agonist, fluorescence",,EC50,270 nM
COC(=O)[C@H]1[C@@H](c2ccc(Cl)c(Cl)c2)C[C@@H]2CC[C@H]1N2CCCOCc1ccc2cc3ccccc3cc2c1,SLC6A3,"ligand displacement, radioligand",pH 7.4,Ki,51 nM
O=C(Nc1ccccc1)Nc1ccc2c(c1)C=CCP(=O)(O)O2,CA12,"enzyme activity, inhibitor, stopped-flow",,Ki,> 10000 nM
CC[C@H](C)[C@H](NC(=O)[C@H](Cc1ccccc1)NC(=O)[C@H](CCC(N)=O)NC(=O)[C@H](CCCNC(=N)N)NC(=O)[C@@H](NC(=O)[C@H](C)NC(=O)[C@H](CCCCN)NC(=O)[C@H](CCCNC(=N)N)NC(=O)[C@H](CCC(=O)O)NC(=O)[C@H](CC(C)C)NC(=O)[C@H](CC(C)C)NC(=O)[C@H](CCC(=O)O)NC(=O)[C@H](CO)NC(=O)[C@H](Cc1c[nH]c2ccccc12)NC(=O)[C@H](CC(C)C)NC(=O)[C@H](CO)NC(=O)[C@@H](NC(=O)[C@H](Cc1ccccc1)NC(=O)[C@H](CCC(=O)O)NC(=O)[C@H](CC(C)C)NC(=O)[C@H](CCC(=O)O)NC(=O)CNC(=O)[C@@H]1CCCN1)[C@@H](C)O)C(C)C)C(=O)N[C@@H](CCC(=O)O)C(=O)N[C@@H](CC(=O)O)C(=O)N[C@@H](CC(C)C)C(=O)N[C@@H](CCCCN)C(=O)N[C@@H](CCCCN)C(=O)O,GLP1R,"calcium signal, antagonist, fluorescence",,IC50,0.874 µM
COC(=O)c1ccc(NS(=O)(=O)c2c(C)[nH]c(C)c2C(=O)N2CCC(F)(F)C2)cc1Cl,DRD3,"β-arrestin recruitment, antagonist",,IC50,33 µM
O=C(Nc1cccc(Cl)c1)Nc1ccc2c(c1)C=CCP(=O)(O)O2,CA12,"enzyme activity, inhibitor, stopped-flow",,Ki,> 10000 nM
CC(C)C[C@H](NC(=O)[C@@H](N)C(C)C)C(=O)N[C@@H](CO)C(=O)N1CCC[C@H]1C(=O)N[C@@H](CCC(N)=O)C(=O)O,ACE,"enzyme activity, inhibitor, absorbance",,IC50,105 µM
O=C(Nc1ccc2c(c1)C=CCP(=O)(O)O2)c1ccc2ccccc2c1,CA12,"enzyme activity, inhibitor, stopped-flow",,Ki,27.2 nM
Cc1[nH]c(C)c(S(=O)(=O)Nc2ccc(S(=O)(=O)F)c(Cl)c2)c1C(=O)N1CCC(F)(F)C1,DRD3,"β-arrestin recruitment, antagonist",,IC50,0.93 µM
O=C(Nc1ccc2c(c1)C=CCP(=O)(O)O2)c1ccc(F)cc1,CA12,"enzyme activity, inhibitor, stopped-flow",,Ki,4 nM
NC(=O)CC[C@H](N)C(=O)NCC(=O)NCC(=O)N[C@@H](CC(=O)O)C(=O)N[C@@H](Cc1ccccc1)C(=O)O,ACE,"enzyme activity, inhibitor",,IC50,~1090 µM
CCC(CNc1nc(-c2cn3ccnc3cc2C)nc2ccccc12)c1ccccc1 (stereo not drawn),SLC6A3,"ligand displacement, radioligand",,IC50,4.59 µM
